Data: ChEMBL document CHEMBL1155341, “Synthesis and antibacterial activity of 7-(1,2,3,4-tetrahydropyrrolo[1,2-a]pyrazin-7-yl) quinolones” (2009)
Converted amounts (≈) assume the structure as drawn. The source made the active and inactive calls. The rule behind the calls is not given here.

How the values were obtained:
Assay type in all cases: functional
[1] = test system: Staphylococcus aureus; test: Antibacterial activity against ciprofloxacin susceptible Staphylococcus aureus subsp. aureus ATCC 13709 by broth microdilution method
Summary of the method: (§1)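 Broth microdilution per CLSI (NCCLS M7-A5) guidelines; MIC taken as lowest concentration inhibiting visible growth. Strains are ciprofloxacin-susceptible reference strains.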

[2] = test system: Streptococcus pneumoniae; test: Antibacterial activity against ciprofloxacin susceptible Streptococcus pneumoniae ATCC 49619 by broth microdilution method; summary of the method: as §1
[3] = test system: Escherichia coli; test: Antibacterial activity against ciprofloxacin susceptible Escherichia coli ATCC 25922 by broth microdilution method; summary of the method: as §1
[4] = test system: Streptococcus pneumoniae; test: Antibacterial activity against ciprofloxacin resistant Streptococcus pneumoniae OC5462 by broth microdilution method
Summary of the method: (§2)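 MIC determined by broth microdilution following CLSI (formerly NCCLS) M7-A5 guidelines for aerobically growing bacteria. MIC is the lowest compound concentration inhibiting visible growth. Strains are ciprofloxacin-resistant clinical isolates tested within a six-strain abbreviated panel.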

[5] = test system: Streptococcus pneumoniae; test: Antibacterial activity against ciprofloxacin resistant Streptococcus pneumoniae OC5458 by broth microdilution method; summary of the method: as §2
[6] = test system: Streptococcus pneumoniae; test: Antibacterial activity against ciprofloxacin resistant Streptococcus pneumoniae OC5465 by broth microdilution method; summary of the method: as §2
[7] = test system: Staphylococcus aureus; test: Antimicrobial activity against Staphylococcus aureus subsp. aureus ATCC 13709 infected in po dosed Swiss Webster mouse treated 1 hr after infection measured fter 3 days; conditions: ATCC 13709, po
Summary of the method: (§3)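 Female Swiss-Webster mice infected ip with S. aureus ATCC13709; test compound given subcutaneously or orally 1 h post-infection; mortality followed for three days; untreated infected mice served as controls.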

[8] = test system: Staphylococcus aureus; test: Antimicrobial activity against Staphylococcus aureus subsp. aureus ATCC 13709 infected in sc dosed Swiss Webster mouse treated 1 hr after infection measured fter 3 days; conditions: ATCC 13709, sc; summary of the method: as §3

C[C@H]1NCCn2cc(-c3cc4c(cc3F)C(=O)C(C(=O)O)CN4C3CC3)cc21 (stereo not given in full)
MIC [1]: 0.25 µg/mL (≈ 0.652 µM) | MIC [2]: 1 µg/mL (≈ 2.61 µM) | MIC [3]: 4 µg/mL (≈ 10.4 µM) | MIC [4]: 16 µg/mL (≈ 41.7 µM) | MIC [5]: 8 µg/mL (≈ 20.9 µM) | MIC [6]: 0.25 µg/mL (≈ 0.652 µM)

COc1c(-c2cc3n(c2)CCN[C@@H]3C)c(F)cc2c1N(C1CC1)CC(C(=O)O)C2=O (stereo not given in full)
MIC [1]: 0.25 µg/mL (≈ 0.605 µM) | MIC [2]: 2 µg/mL (≈ 4.84 µM) | MIC [3]: 8 µg/mL (≈ 19.3 µM) | MIC [4]: 16 µg/mL (≈ 38.7 µM) | MIC [5]: > 16 µg/mL | MIC [6]: 2 µg/mL (≈ 4.84 µM)

C[C@@H]1NCCn2cc(-c3nc4c(cc3F)C(=O)C(C(=O)O)CN4c3ccc(F)cc3F)cc21 (stereo not given in full)
MIC [1]: 1 µg/mL (≈ 2.19 µM) | MIC [2]: 4 µg/mL (≈ 8.76 µM) | MIC [3]: > 16 µg/mL | MIC [4]: > 16 µg/mL | MIC [5]: > 16 µg/mL | MIC [6]: 8 µg/mL (≈ 17.5 µM)

C[C@@H]1NCCn2cc(-c3ccc4c(c3OC(F)F)N(C3CC3)CC(C(=O)O)C4=O)cc21 (stereo not given in full)
MIC [1]: 0.5 µg/mL (≈ 1.16 µM) | MIC [2]: 1 µg/mL (≈ 2.32 µM) | MIC [3]: 4 µg/mL (≈ 9.27 µM) | MIC [4]: 16 µg/mL (≈ 37.1 µM) | MIC [5]: 4 µg/mL (≈ 9.27 µM) | MIC [6]: 2 µg/mL (≈ 4.64 µM)

C[C@H]1Cn2cc(-c3nc4c(cc3F)C(=O)C(C(=O)O)CN4c3ccc(F)cc3F)cc2CN1 (stereo not given in full)
MIC [1]: 0.12 µg/mL (≈ 0.263 µM) | MIC [2]: 1 µg/mL (≈ 2.19 µM) | MIC [3]: 16 µg/mL (≈ 35.1 µM) | MIC [4]: 16 µg/mL (≈ 35.1 µM) | MIC [5]: 16 µg/mL (≈ 35.1 µM) | MIC [6]: 2 µg/mL (≈ 4.38 µM)

C[C@H]1Cn2cc(-c3c(F)cc4c5c3OC[C@H](C)N5CC(C(=O)O)C4=O)cc2CN1 (stereo not given in full)
MIC [1]: 0.25 µg/mL (≈ 0.626 µM) | MIC [2]: 1 µg/mL (≈ 2.5 µM) | MIC [3]: 4 µg/mL (≈ 10 µM) | MIC [4]: 8 µg/mL (≈ 20 µM) | MIC [5]: 4 µg/mL (≈ 10 µM) | MIC [6]: 0.5 µg/mL (≈ 1.25 µM)

COc1c(-c2cc3n(c2)CCNC3)c(F)cc2c1N(C1CC1)CC(C(=O)O)C2=O (stereo not given)
MIC [1]: 0.03 µg/mL (≈ 0.0751 µM) | MIC [2]: 0.25 µg/mL (≈ 0.626 µM) | MIC [3]: 1 µg/mL (≈ 2.5 µM) | MIC [4]: 1 µg/mL (≈ 2.5 µM) | MIC [5]: 1 µg/mL (≈ 2.5 µM) | MIC [6]: 0.12 µg/mL (≈ 0.3 µM)

O=C(O)c1cn(C2CC2)c2cc(N3CCNCC3)c(F)cc2c1=O [CIPROFLOXACIN]
MIC [1]: 0.12 µg/mL (≈ 0.362 µM) | MIC [2]: 1 µg/mL (≈ 3.02 µM) | MIC [3]: 0.03 µg/mL (≈ 0.0905 µM) | MIC [4]: > 16 µg/mL | MIC [5]: > 16 µg/mL | MIC [6]: > 16 µg/mL | ED50 [7]: 10.8 mg/kg | ED50 [8]: 1.4 mg/kg

C[C@H]1COc2c(-c3cc4n(c3)CCNC4)c(F)cc3c2N1CC(C(=O)O)C3=O (stereo not given in full)
MIC [1]: 0.5 µg/mL (≈ 1.3 µM) | MIC [2]: 2 µg/mL (≈ 5.19 µM) | MIC [3]: > 16 µg/mL | MIC [4]: > 16 µg/mL | MIC [5]: > 16 µg/mL | MIC [6]: 1 µg/mL (≈ 2.59 µM)

C[C@H]1NCCn2cc(-c3ccc4c(c3OC(F)F)N(C3CC3)CC(C(=O)O)C4=O)cc21 (stereo not given in full)
MIC [1]: 0.5 µg/mL (≈ 1.16 µM) | MIC [2]: 1 µg/mL (≈ 2.32 µM) | MIC [3]: 4 µg/mL (≈ 9.27 µM) | MIC [4]: 16 µg/mL (≈ 37.1 µM) | MIC [5]: 8 µg/mL (≈ 18.5 µM) | MIC [6]: 4 µg/mL (≈ 9.27 µM)

C[C@H]1Cn2cc(-c3cc4c(cc3F)C(=O)C(C(=O)O)CN4C3CC3)cc2CN1 (stereo not given in full)
MIC [1]: 0.06 µg/mL (≈ 0.156 µM) | MIC [2]: 0.5 µg/mL (≈ 1.3 µM) | MIC [3]: 2 µg/mL (≈ 5.22 µM) | MIC [4]: 4 µg/mL (≈ 10.4 µM) | MIC [5]: 2 µg/mL (≈ 5.22 µM) | MIC [6]: 0.12 µg/mL (≈ 0.313 µM)

COc1c(-c2cc3n(c2)C[C@H](C)NC3)c(F)cc2c1N(C1CC1)CC(C(=O)O)C2=O (stereo not given in full)
MIC [1]: 0.03 µg/mL (≈ 0.0726 µM) | MIC [2]: 0.12 µg/mL (≈ 0.29 µM) | MIC [3]: 0.5 µg/mL (≈ 1.21 µM) | MIC [4]: 1 µg/mL (≈ 2.42 µM) | MIC [5]: 0.5 µg/mL (≈ 1.21 µM) | MIC [6]: 0.25 µg/mL (≈ 0.605 µM) | ED50 [7]: 4 mg/kg | ED50 [8]: < 1.25 mg/kg

C[C@@H]1NCCn2cc(-c3nc4c(cc3F)C(=O)C(C(=O)O)CN4C3CC3)cc21 (stereo not given in full)
MIC [1]: 0.5 µg/mL (≈ 1.3 µM) | MIC [2]: 1 µg/mL (≈ 2.6 µM) | MIC [3]: 8 µg/mL (≈ 20.8 µM) | MIC [4]: 8 µg/mL (≈ 20.8 µM) | MIC [5]: 8 µg/mL (≈ 20.8 µM) | MIC [6]: 1 µg/mL (≈ 2.6 µM)

C[C@@H]1NCCn2cc(-c3c(F)cc4c5c3OC[C@H](C)N5CC(C(=O)O)C4=O)cc21 (stereo not given in full)
MIC [1]: 0.25 µg/mL (≈ 0.626 µM) | MIC [2]: 1 µg/mL (≈ 2.5 µM) | MIC [3]: 4 µg/mL (≈ 10 µM) | MIC [4]: 8 µg/mL (≈ 20 µM) | MIC [5]: 4 µg/mL (≈ 10 µM) | MIC [6]: 0.5 µg/mL (≈ 1.25 µM)

C[C@@H]1NCCn2cc(-c3c(F)cc4c(c3OC(F)F)N(C3CC3)CC(C(=O)O)C4=O)cc21 (stereo not given in full)
MIC [1]: 0.25 µg/mL (≈ 0.556 µM) | MIC [2]: 2 µg/mL (≈ 4.45 µM) | MIC [3]: 1 µg/mL (≈ 2.23 µM) | MIC [4]: 8 µg/mL (≈ 17.8 µM) | MIC [5]: 2 µg/mL (≈ 4.45 µM) | MIC [6]: 2 µg/mL (≈ 4.45 µM)

O=C(O)C1CN(C2CC2)c2c(ccc(-c3cc4n(c3)CCNC4)c2OC(F)F)C1=O (stereo not given)
MIC [1]: 0.06 µg/mL (≈ 0.144 µM) | MIC [2]: 0.5 µg/mL (≈ 1.2 µM) | MIC [3]: 1 µg/mL (≈ 2.4 µM) | MIC [4]: 8 µg/mL (≈ 19.2 µM) | MIC [5]: inactive | MIC [6]: 0.25 µg/mL (≈ 0.599 µM)

COc1c(-c2cc3n(c2)CCN[C@H]3C)c(F)cc2c1N(C1CC1)CC(C(=O)O)C2=O (stereo not given in full)
MIC [1]: 0.12 µg/mL (≈ 0.29 µM) | MIC [2]: 0.5 µg/mL (≈ 1.21 µM) | MIC [3]: 2 µg/mL (≈ 4.84 µM) | MIC [4]: 4 µg/mL (≈ 9.67 µM) | MIC [5]: 1 µg/mL (≈ 2.42 µM) | MIC [6]: 0.5 µg/mL (≈ 1.21 µM)

C[C@H]1Cn2cc(-c3nc4c(cc3F)C(=O)C(C(=O)O)CN4C3CC3)cc2CN1 (stereo not given in full)
MIC [1]: 0.06 µg/mL (≈ 0.156 µM) | MIC [2]: 0.5 µg/mL (≈ 1.3 µM) | MIC [3]: 2 µg/mL (≈ 5.2 µM) | MIC [4]: 8 µg/mL (≈ 20.8 µM) | MIC [5]: 8 µg/mL (≈ 20.8 µM) | MIC [6]: 0.25 µg/mL (≈ 0.65 µM)

C[C@H]1Cn2cc(-c3ccc4c(c3OC(F)F)N(C3CC3)CC(C(=O)O)C4=O)cc2CN1 (stereo not given in full)
MIC [1]: 0.12 µg/mL (≈ 0.278 µM) | MIC [2]: 1 µg/mL (≈ 2.32 µM) | MIC [3]: 1 µg/mL (≈ 2.32 µM) | MIC [4]: 8 µg/mL (≈ 18.5 µM) | MIC [5]: 1 µg/mL (≈ 2.32 µM) | MIC [6]: 1 µg/mL (≈ 2.32 µM)

C[C@@H]1NCCn2cc(-c3cc4c(cc3F)C(=O)C(C(=O)O)CN4C3CC3)cc21 (stereo not given in full)
MIC [1]: 0.25 µg/mL (≈ 0.652 µM) | MIC [2]: 1 µg/mL (≈ 2.61 µM) | MIC [3]: 4 µg/mL (≈ 10.4 µM) | MIC [4]: 16 µg/mL (≈ 41.7 µM) | MIC [5]: 4 µg/mL (≈ 10.4 µM) | MIC [6]: 0.5 µg/mL (≈ 1.3 µM)

COc1c(-c2cc3n(c2)C[C@@H](C)NC3)c(F)cc2c1N(C1CC1)CC(C(=O)O)C2=O (stereo not given in full)
MIC [1]: 0.25 µg/mL (≈ 0.605 µM) | MIC [2]: 0.25 µg/mL (≈ 0.605 µM) | MIC [3]: 1 µg/mL (≈ 2.42 µM) | MIC [4]: 2 µg/mL (≈ 4.84 µM) | MIC [5]: 1 µg/mL (≈ 2.42 µM) | MIC [6]: 0.5 µg/mL (≈ 1.21 µM)
